Reference: ChEMBL document CHEMBL4304750, “Novel Anthraquinone Compounds Induce Cancer Cell Death through Paraptosis” (ACS Med Chem Lett, 2019)
Calls of active or inactive are those of the source. The calls are words filed in the database; no cut-off is given here.

What was measured:
SMMC-7721 [1] = test: Induction of cytoplasmic vacuolation in human SMMC7721 cells assessed as vacuolar cell formation and appearance of apoptotic cells at 3 to 10 uM incubated for 48 hrs by phase contrast microscopy; type: functional, cell-based
SMMC-7721 [2] = test: Induction of apoptosis with PS translocation in human SMMC7721 cells at 3 to 10 uM incubated for 48 hrs by Annexin V-FITC and propidium iodide staining based flow cytometry; type: functional, cell-based
Outline: (§1)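 After 48 h treatment, SMMC-7721 cells were collected, stained with annexin V-FITC plus PI, and analysed by flow cytometry for PS externalization/apoptotic fraction.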

CNE [3] = test: Antiproliferative activity against human CNE1 cells assessed as reduction in cell viability incubated for 48 hrs by MTT assay; type: functional, cell-based
CNE-2 [4] = test: Antiproliferative activity against human CNE2 cells assessed as reduction in cell viability incubated for 48 hrs by MTT assay; type: functional, cell-based
HepG2 [5] = test: Antiproliferative activity against human HepG2 cells assessed as reduction in cell viability incubated for 48 hrs by MTT assay; type: functional, cell-based
SMMC-7721 [6] = test: Antiproliferative activity against human SMMC7721 assessed as reduction in cell viability incubated for 48 hrs by MTT assay; type: functional, cell-based
CNE [7] = test: Induction of cell vacuole formation in human CNE1 cells at 5 uM incubated for 24 hrs by phase contrast microscopy; type: functional, cell-based
CNE-2 [8] = test: Induction of cell vacuole formation in human CNE2 cells at 5 uM incubated for 24 hrs by phase contrast microscopy; type: functional, cell-based
HepG2 [9] = test: Induction of cell vacuole formation in human HepG2 cells at 5 uM incubated for 24 hrs by phase contrast microscopy; type: functional, cell-based
SMMC-7721 [10] = test: Induction of cell vacuole formation in human SMMC7721cells at 5 uM incubated for 24 hrs by phase contrast microscopy; type: functional, cell-based
SMMC-7721 [11] = test: Induction of paraptosis in human SMMC7721 cells assessed as increase in GRP78 expression by Western blot analysis; type: functional, cell-based
SMMC-7721 [12] = test: Induction of paraptosis in human SMMC7721 cells assessed as increase in LC3-II/LC3-I expression ratio by Western blot analysis; type: functional, cell-based
SMMC-7721 [13] = test: Decrease in p62 expression level in human SMMC7721 cells by Western blot analysis; type: functional, cell-based
SMMC-7721 [14] = test: Induction of cytoplasmic vacuolation in human SMMC7721 cells at 10 uM incubated for 48 hrs by phase contrast microscopy; type: functional, cell-based
SMMC-7721 [15] = test: Antiproliferative activity against human SMMC7721 assessed as reduction in cell viability incubated for 48 hrs by CCK-8 assay; type: functional, cell-based; conditions: SMMC-7721, 48 h
SMMC-7721 [16] = test: Induction of cytoplasmic vacuolation in human SMMC7721 cells assessed as increase in number of vacuoles formation with shrinked volume of vacuoles at 3 to 10 uM incubated for 48 hrs by inverted phase contrast microscopy; type: functional, cell-based
SMMC-7721 [17] = test: Induction of cell morphological changes in human SMMC7721 cells assessed as cell shrinkage at 3 to 10 uM incubated for 48 hrs by HE staining based light microscopy; type: functional
Outline: (§2)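 Haematoxylin-eosin staining of SMMC-7721 cells after 48 h treatment, examined by light microscopy.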

SMMC-7721 [18] = test: Induction of cell morphological changes in human SMMC7721 cells assessed as cytoplasmic loss at 3 to 10 uM incubated for 48 hrs by H and E staining based light microscopy; type: functional; outline: as §2
SMMC-7721 [19] = test: Induction of endoplasmic reticulum vacuolation in human SMMC7721 cells assessed as nuclei shrank and appearance of vacuoles surrounded by positive ER-specific markers at 3 to 5 uM incubated for 48 hrs by ER-tracker red and Hoechst 33342 staining based laser scanning confocal microscopy; type: functional, cell-based
SMMC-7721 [20] = test: Induction of endoplasmic reticulum vacuolation in human SMMC7721 cells assessed as increase in vacuole formation and entire ER cytoplasm occupied with vacuole with loss of cell contents at 3 to 5 uM incubated for 48 hrs by ER-tracker red and Hoechst 33342 staining based laser scanning confocal microscopy; type: functional
SMMC-7721 [21] = test: Induction of cell morphological changes in human SMMC7721 cells assessed as appearance of large vacuoles in cytoplasm at 5 uM incubated for 48 hrs by transmission electron microscopy; type: functional, cell-based
Outline: (§3)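 SMMC-7721 cells incubated 48 h at 5 μM, alongside untreated control cells, then imaged by transmission electron microscopy. ER, mitochondria, Golgi, nucleus, membrane and autophagosomes/apoptotic bodies were inspected.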

SMMC-7721 [22] = test: Induction of endoplasmic reticulum vacuolation in human SMMC7721 cells assessed as vacuole derivatization by expansion and swelling of rough ER with vacuoles wrapped in monolayer membranes with loss of ER structure integrity at 5 uM incubated for 48 hrs by transmission electron microscopy; type: functional, cell-based; outline: as §3
SMMC-7721 [23] = test: Induction of mitochondrial swelling, vacuoles and ridges disappearance and loss of mitochondrial and golgi apparatus structural integrity in human SMMC7721 cells at 5 uM incubated for 48 hrs by transmission electron microscopy; type: functional, cell-based; outline: as §3
HepG2 [24] = test: Antiproliferative activity against human HepG2 cells assessed as reduction in cell viability incubated for 48 hrs by CCK-8 assay; type: functional, cell-based
CNE-2 [25] = test: Antiproliferative activity against human CNE2 cells assessed as reduction in cell viability incubated for 48 hrs by CCK-8 assay; type: functional, cell-based
SMMC-7721 [26] = test: Antiproliferative activity against human SMMC7721 cells assessed as decrease in cell viability incubated for 48 hrs by CCK-8 assay; type: functional, cell-based
Outline: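 SMMC-7721 cells exposed 48 h to 3, 5 or 10 μM, then viability read by CCK-8 assay.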

SMMC-7721 [27] = test: Induction of apoptosis in human SMMC7721 cells assessed as viable cells with normal cell membrane at 10 uM incubated for 48 hrs by Annexin V-FITC and propidium iodide staining based flow cytometry; type: functional; outline: as §1
SMMC-7721 [28] = test: Induction of cell cycle arrest in human SMMC7721 cells at 3 to 10 uM incubated for 48 hrs by propidium iodide staining based flow cytometry; type: functional
SMMC-7721 [29] = test: Effect on cleaved caspase 3 level in human SMMC7721 cells at antiproliferative IC60 incubated for 12 to 48 hrs by Western blot analysis; type: functional, cell-based
Outline: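 SMMC-7721 cells were treated 12, 24 and 48 h, with cisplatin as apoptosis positive control. Extracts were immunoblotted for procaspase-3 and cleaved caspase-3, with β-actin as loading control.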

SMMC-7721 [30] = test: Induction of endoplasmic reticulum stress in human SMMC7721 cells assessed as increase in GRP78 expression at 3 uM by Western blot analysis; type: functional, cell-based; conditions: TDE = time-dependent effect
SMMC-7721 [31] = test: Increase in LC3-II/LC3-I expression ratio in human SMMC7721 cells at 3 uM incubated for 12 to 48 hrs by Western blot analysis; type: functional, cell-based
SMMC-7721 [32] = test: Inhibition of autophagosome formation in human SMMC7721 cells assessed as increase in p62 level at 3 uM incubated for 12 to 48 hrs by Western blot analysis; type: functional, cell-based
CNE [33] = test: Antiproliferative activity against human CNE1 cells assessed as reduction in cell viability incubated for 48 hrs by CCK-8 assay; type: functional, cell-based
CNE [34] = test: Induction of cell vacuole formation in human CNE1 cells at 3 to 5 uM incubated for 48 hrs by phase contrast microscopy; type: functional, cell-based
CNE-2 [35] = test: Induction of cell vacuole formation in human CNE2 cells at 3 to 5 uM incubated for 48 hrs by phase contrast microscopy; type: functional, cell-based
HepG2 [36] = test: Induction of cell vacuole formation in human HepG2 cells at 3 to 5 uM incubated for 48 hrs by phase contrast microscopy; type: functional, cell-based
SMMC-7721 [37] = test: Induction of cell morphological changes in human SMMC7721 cells assessed as appearance of small vacuoles in cytoplasm at 5 uM incubated for 48 hrs by transmission electron microscopy; type: functional, cell-based; outline: as §3
SMMC-7721 [38] = test: Induction of cell morphological changes in human SMMC7721 cells assessed as nuclear chromatin pyknosis at 3 to 10 uM incubated for 48 hrs by H and E staining based light microscopy; type: functional; outline: as §2
SMMC-7721 [39] = test: Induction of cell morphological changes in human SMMC7721 cells assessed as change in cell membrane structure at 5 uM incubated for 48 hrs by transmission electron microscopy; type: functional, cell-based; outline: as §3
SMMC-7721 [40] = test: Induction of cell morphological changes in human SMMC7721 cells assessed as appearance of concentrated nucleus at 5 uM incubated for 48 hrs by transmission electron microscopy; type: functional, cell-based; outline: as §3
SMMC-7721 [41] = test: Induction of cell morphological changes in human SMMC7721 cells assessed as appearance of smaller nucleus at 5 uM incubated for 48 hrs by transmission electron microscopy; type: functional, cell-based; outline: as §3
SMMC-7721 [42] = test: Induction of cell morphological changes in human SMMC7721 cells assessed as autophagosome formation at 5 uM incubated for 48 hrs by transmission electron microscopy; type: functional, cell-based; outline: as §3
SMMC-7721 [43] = test: Induction of cell morphological changes in human SMMC7721 cells assessed as formation of apoptotic bodies at 5 uM incubated for 48 hrs by transmission electron microscopy; type: functional, cell-based; outline: as §3
SMMC-7721 [44] = test: Induction of cell morphological changes in human SMMC7721 cells assessed as swelling of mitochondria at 5 uM incubated for 48 hrs by transmission electron microscopy; type: functional, cell-based; outline: as §3
SMMC-7721 [45] = test: Induction of cell morphological changes in human SMMC7721 cells assessed as vacuole formation in mitochondria at 5 uM incubated for 48 hrs by transmission electron microscopy; type: functional, cell-based; outline: as §3
SMMC-7721 [46] = test: Induction of cell morphological changes in human SMMC7721 cells assessed as appearance of ridges in mitochondria at 5 uM incubated for 48 hrs by transmission electron microscopy; type: functional, cell-based; outline: as §3

In the case of `O=C(OCCN1CCCCC1)c1cc(OCc2ccccc2)c2c(c1)C(=O)c1cccc(OCc3ccccc3)c1C2=O`, the Activity (SMMC-7721 [1]) is reported as “Active”, the Activity (SMMC-7721 [2]) is reported as “Active” and the inhibition (CNE [3]) is reported as “Active”. The inhibition (CNE-2 [4]) was “Active”, the inhibition (HepG2 [5]) was “Active” and the inhibition (SMMC-7721 [6]) was “Active”. For the same molecule, the Activity (CNE [7]) was “Active”, the Activity (CNE-2 [8]) was “Active” and the Activity (HepG2 [9]) was “Active”. The Activity (SMMC-7721 [10]) was “Active”.
For `O=C(O)c1cc(O)c2c(c1)C(=O)c1cccc(O)c1C2=O`, the Activity (SMMC-7721 [11]) was “inactive”, the Activity (SMMC-7721 [12]) was “inactive” and the inhibition (SMMC-7721 [13]) was “inactive”.
In the case of `O=C(O)c1cc(OCc2ccccc2)c2c(c1)C(=O)c1cccc(OCc3ccccc3)c1C2=O`, the Activity (SMMC-7721 [11]) is reported as “Active”, the Activity (SMMC-7721 [12]) is reported as “inactive” and the inhibition (SMMC-7721 [13]) is reported as “inactive”. The Activity (SMMC-7721 [14]) was “Active”.
In the case of `O=C1c2cccc(OCc3ccccc3)c2C(=O)c2c(OCc3ccccc3)cc(C(=O)N3CCN(CCO)CC3)cc21`, the inhibition (CNE [3]) is reported as “Active”, the inhibition (CNE-2 [4]) is reported as “Active” and the inhibition (HepG2 [5]) is reported as “Active”. For the same molecule, the inhibition (SMMC-7721 [6]) was “Active”, the Activity (CNE [7]) was “Active” and the Activity (CNE-2 [8]) was “Active”. For the same molecule, the Activity (HepG2 [9]) was “Active” and the Activity (SMMC-7721 [10]) was “Active”.
With `O=C(NCCO)c1cc(OCc2ccccc2)c2c(c1)C(=O)c1cccc(OCc3ccccc3)c1C2=O` the IC50 (SMMC-7721 [15]) was 1.5 µM, the Activity (SMMC-7721 [16]) was “Active” and the Activity (SMMC-7721 [17]) was “Active”. The Activity (SMMC-7721 [18]) was “Active”, the Activity (SMMC-7721 [19]) was “Active” and the Activity (SMMC-7721 [20]) was “Active”. The Activity (SMMC-7721 [21]) was “Active”, the Activity (SMMC-7721 [22]) was “Active” and the Activity (SMMC-7721 [23]) was “Active”. For the same molecule, the inhibition (HepG2 [24]) was “Active”, the inhibition (CNE-2 [25]) was “Active” and the inhibition (SMMC-7721 [26]) was “Dose-dependent effect”. For the same molecule, the Activity (SMMC-7721 [2]) was “inactive”, the Activity (SMMC-7721 [27]) was 22.42% and the Activity (SMMC-7721 [28]) was “inactive”. The Activity (SMMC-7721 [29]) was “inactive”, the Activity (SMMC-7721 [30]) was “Tde” and the Activity (SMMC-7721 [31]) was “Active”. The inhibition (SMMC-7721 [32]) was “Active”, the Activity (SMMC-7721 [11]) was “Active” and the Activity (SMMC-7721 [12]) was “Active”. The inhibition (SMMC-7721 [13]) was “inactive”, the inhibition (CNE [33]) was “Active” and the Activity (CNE [7]) was “Active”. For the same molecule, the Activity (CNE-2 [8]) was “Active”, the Activity (HepG2 [9]) was “Active” and the Activity (CNE [34]) was “Active”. For the same molecule, the Activity (SMMC-7721 [10]) was “Active”, the Activity (CNE-2 [35]) was “Active” and the Activity (HepG2 [36]) was “Active”. The Activity (SMMC-7721 [37]) was “Active”, the Activity (SMMC-7721 [38]) was “Active” and the Activity (SMMC-7721 [39]) was “inactive”. For the same molecule, the Activity (SMMC-7721 [40]) was “Active”, the Activity (SMMC-7721 [41]) was “Active” and the Activity (SMMC-7721 [42]) was “inactive”. The Activity (SMMC-7721 [43]) was “inactive”, the Activity (SMMC-7721 [44]) was “Active” and the Activity (SMMC-7721 [45]) was “Active”. The Activity (SMMC-7721 [46]) was “inactive”.
